A selection: hits, their analogues and other compounds. The true share with any hit is near 1.9%.
PG9 Ab binder – binders of HIV-1 gp120 antibody PG9, primary screen, biochemical, TR-FRET | 0.43% of 360,000 active | HIV-1 gp120 / PG9 antibody interaction | TR-FRET gp120-PG9 antibody binding | inhibition, % at 6.7 µM; in the data active means inhibition above about 8.5%
SKN-1 block – suppressors of acrylamide-induced Pgst-4::GFP reporter in worms, primary screen, SKN-1 inhibitor project, whole organism, uHTS, GFP/RFP fluorescence ratio, strain VP596. C. elegans VP596 Pgst-4::GFP/RFP ratio, 24 h. inhibition, % at 21.8 µM. 0.49% of 360,000 active;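 active means interference check ratio from 0.5 to 1.5 plus GFP to RFP signal ratio inhibition reaching or exceeding a fixed threshold, cut at about 30% in these data, passing the limit was not always enough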
MT1-MMP act inh – blockers of MT1-MMP proenzyme processing, primary screen, HT1080 RFP-PRO-GFP cells, GFP/RFP fluorescence | GFP/RFP ratio fluorescence, overnight; percent of plate control window, DMSO zero | AID 651647, 2012 | GFP/RFP ratio change, % at 20 µM | 0.061% of 360,000 active | Matrix metalloproteinase-14 (Homo sapiens), P50281;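 active means GFP/RFP ratio change of at least 30% with cell ATP level not reduced by more than half and red fluorescence within 50% of control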
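Test system: HT1080 cells expressing an RFP-PRO-GFP fluorescent reporter construct / Compound dosing: single-point 20 µM compound, 1% DMSO / Schedule: cells overnight before dosing, compound overnight, 37 °C, 5% CO2 / Evaluation: GFP/RFP fluorescence ratio / Control set: DMSO and RFP-L50D-GFP cell wells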
NR1D1 modulator – modulators of Rev-erb alpha DNA binding, primary screen, biochemical, FITC-DNA, fluorescence polarization, uHTS. Rev-erbα–FITC-DNA binding, 90 min. Nuclear receptor subfamily 1 group D member 1 (Homo sapiens), P20393. 0.79% of 370,000 active. activity, % at 10 µM. AID 1259318, 2017;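 active means activity above about 14%, limit read from the data; passing the limit was not always enough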
Target sequence (P20393 whole entry, looked up): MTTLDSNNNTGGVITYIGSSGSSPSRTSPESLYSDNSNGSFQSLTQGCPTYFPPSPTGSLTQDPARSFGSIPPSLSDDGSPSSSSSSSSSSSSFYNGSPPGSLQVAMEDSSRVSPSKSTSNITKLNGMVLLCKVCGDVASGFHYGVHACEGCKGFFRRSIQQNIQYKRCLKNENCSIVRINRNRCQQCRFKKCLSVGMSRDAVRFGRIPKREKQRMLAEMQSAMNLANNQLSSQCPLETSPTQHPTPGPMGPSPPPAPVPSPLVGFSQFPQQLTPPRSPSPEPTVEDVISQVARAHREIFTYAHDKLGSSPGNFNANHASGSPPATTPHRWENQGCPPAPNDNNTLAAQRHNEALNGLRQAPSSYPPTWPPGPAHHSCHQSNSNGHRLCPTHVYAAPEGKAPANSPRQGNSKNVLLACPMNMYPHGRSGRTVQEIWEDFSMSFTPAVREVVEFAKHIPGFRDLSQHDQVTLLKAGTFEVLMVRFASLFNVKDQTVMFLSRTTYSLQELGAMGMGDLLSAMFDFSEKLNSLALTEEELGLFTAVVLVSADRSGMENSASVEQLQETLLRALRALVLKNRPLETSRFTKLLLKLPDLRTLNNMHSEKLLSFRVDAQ
NR2E3 ag-1 – NR2E3 agonists in two-hybrid cells, primary screen, cell-based, luminescence, CHO-S, Gal4-NCOR/VP16-NR2E3; 0.35% of 360,000 active; Photoreceptor-specific nuclear receptor (Homo sapiens), Q9Y5X4; inhibition of corepressor binding, % at 3.98 µM; luciferase;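 active means inhibition above the mean of all tested compounds plus 3 SD, cut at about 70% in these data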;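 further: higher means lower luciferase signal from less NR2E3 corepressor binding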
NR2E3 ag-2 – inhibitors of NR2E3-RetCOR corepressor binding, primary screen, NR2E3 agonist project, biochemical, TR-FRET, GST-NR2E3, biotin-RetCOR; Photoreceptor-specific nuclear receptor (Homo sapiens), Q9Y5X4; 1536-well; inhibition of corepressor binding, % at 4.78 µM; 0.12% of 320,000 active;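 active means percent inhibition above the cutoff of mean plus 3 SD of all tested compounds, set per screening campaign, cut at about 20% in these data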
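Format: 1536-well format; test system: GST-NR2E3 and biotin-RetCOR proteins; read-out basis: percent inhibition of TR-FRET ratio; timing: 5 h incubation at 4 °C; detection: time-resolved FRET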
NR2E3 ag confirm – NR2E3 agonist confirmation in cells, cell-based, luminescence, CHO-S two-hybrid; shares compounds with NR2E3 ag-1; CHO-S mammalian two-hybrid NR2E3-NCOR, luciferase luminescence; inhibition, % at 3.98 µM; 51% of 2,300 active; AID 624378, 2012;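 active means average inhibition above a cutoff equal to the mean inhibition of all tested compounds plus one SD, cut at about 70% in these data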
VP16 counter – GAL4-VP16 reporter modulators, confirmation, counter-screen for NR2E3 agonist project, cell-based, luminescence, CHO-S, high throughput; shares compounds with NR2E3 ag-1; CHO-S GAL4-VP16 luciferase reporter; inhibition, % at 3.98 µM; 29% of 2,300 active; AID 624379, 2012;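 active means mean inhibition above a cutoff equal to the average over all tested compounds plus one standard deviation, cut at about 70% in these data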;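 further: luciferase from a UAS reporter driven by GAL4-VP16 transactivation; higher means less reporter light so more repression of VP16 activity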
Large screens that a line does not name were inactive (follow-up assays come after a bar, where shown).

COc1ccc(N2CCN(C(=O)c3ccc(NS(=O)(=O)c4cccc(F)c4)cc3)CC2)cc1	none
Cn1c2c(c(=O)n(C)c1=O)C(C(F)(F)F)(C(F)(F)F)N=C(c1ccc(Cl)cc1)N2	NR2E3 ag-1 97.7 (no result: PG9 Ab binder, NR1D1 modulator) | NR2E3 ag confirm 98.7 | VP16 counter 90.5
Cc1cc(C)n(CCNC(=O)[C@H]2O[C@@H](n3ccc(N)nc3=O)[C@H](O)[C@@H]2O)n1	none (no result: NR2E3 ag-2)
COc1cc2sc3ccc(-c4ccc(N(C)C)nc4)cc3c(=O)c2cc1OC	none (no result: SKN-1 block, MT1-MMP act inh, NR2E3 ag-1)
CC(=O)c1cn(CCOc2ccccc2C)c2ccccc12	NR2E3 ag-1 70 | NR2E3 ag confirm 94 | VP16 counter 79
Cc1ccc2nc(NC(=O)c3ccc(N4C(=O)CCC4=O)cc3)sc2c1	none
Cc1ccccc1-c1cc(C(=O)Nc2sc(C(=O)OC(C)C)c(C)c2C#N)c2ccccc2n1	NR2E3 ag-1 92 | NR2E3 ag confirm 100 | VP16 counter 88
COc1ccc(/C=C2\SC(=O)N(CC(=O)Nc3cccnc3)C2=O)cc1OC	none
Cc1ccc(CNc2ncnc3cc(Cl)ccc23)cc1	NR2E3 ag-1 87 | NR2E3 ag confirm 90 | VP16 counter 71
Cc1ccc(S(=O)(=O)N2CCCc3nc(-c4ccccc4)ccc32)cc1	none (no result: SKN-1 block, MT1-MMP act inh, NR2E3 ag-1, NR2E3 ag-2)
COc1ccc(NS(=O)(=O)c2ccc(C(=O)N3CCN(c4ccc(F)cc4)CC3)cc2)cc1	NR2E3 ag-1 75 (no result: NR2E3 ag-2) | NR2E3 ag confirm 74 | VP16 counter inactive
O=C(Nc1nnc(-c2cccs2)o1)c1cc(-c2ccccc2)nc2ccccc12	NR2E3 ag-1 71 | NR2E3 ag confirm 99 | VP16 counter inactive
Cc1nn(C)cc1C(C)NC(=O)c1cc(COc2c(F)cccc2F)on1 (stereo not given)	none
COc1cccc(CNC(=O)[C@H]2CCCN2C(=O)[C@H]2CCCN2C(=O)OC(C)(C)C)c1	none (no result: SKN-1 block, MT1-MMP act inh, NR2E3 ag-1, NR2E3 ag-2)
Cc1ccc(/C=C2/CNC/C(=C/c3ccc(C)cc3)C2=O)cc1	none (no result: NR2E3 ag-2) | NR2E3 ag confirm inactive | VP16 counter inactive
Nc1nc(F)nc2c1ncn2[C@@H]1O[C@H](CO)[C@@H](O)[C@H]1O	NR2E3 ag-1 103 | NR2E3 ag confirm 100 | VP16 counter 99
C=CCN1C(=O)c2n[nH]c(COC)c2C1c1cccc(C(F)(F)F)c1 (stereo not given)	none (no result: SKN-1 block, MT1-MMP act inh, NR2E3 ag-1, NR2E3 ag-2)
CCCCCCCCCS(=O)(=O)N/N=C/c1cccc([N+](=O)[O-])c1	none | NR2E3 ag confirm inactive | VP16 counter inactive
O=C(COc1ccccc1F)Nc1ccc2c(c1)OCCO2	NR2E3 ag-1 74 | NR2E3 ag confirm inactive | VP16 counter inactive
CCN(CC)C(=O)c1oc2ccc(S(=O)(=O)N3CC(C)CC(C)C3)cc2c1C (stereo not given)	NR2E3 ag-1 93.5 | NR2E3 ag confirm 91.4 | VP16 counter 72.5
O=C(NCc1cccc(Cl)c1)c1cc(COc2ccc3ncccc3c2)on1	NR2E3 ag-1 76 | NR2E3 ag confirm 95 | VP16 counter 79
N[C@H]1CC[C@@H]2SC[C@@H](C(=O)O)N2C1=O	none (no result: PG9 Ab binder, SKN-1 block, MT1-MMP act inh, NR2E3 ag-1, NR2E3 ag-2)
CN1CCN(C(=O)c2cccc(-c3cnc4cnc(-c5ccccc5Oc5ccccc5)cn34)c2)CC1	none (no result: NR2E3 ag-2) | NR2E3 ag confirm 70.5 | VP16 counter inactive
CCn1c(C)cc(C(=O)COC(=O)c2ccccc2[N+](=O)[O-])c1C	NR2E3 ag-1 104.7 (no result: PG9 Ab binder, NR1D1 modulator, NR2E3 ag-2) | NR2E3 ag confirm 89.3 | VP16 counter 87.5
COc1ccccc1CC(=O)N1CCN(c2cccc(C(F)(F)F)c2)CC1	none | NR2E3 ag confirm 94 | VP16 counter 71
COc1ccc(NC(=O)c2sc3nc(N4CCOCC4)c4c(c3c2N)CC(C(C)C)OC4)c(OC)c1 (stereo not given)	none
Cc1cc(=O)[nH]c(SCC(=O)Nc2ccc(Br)cc2)c1C#N	NR2E3 ag-1 78 | NR2E3 ag confirm 98 | VP16 counter 90
Cc1nn(C)cc1C(C)NC(=O)c1cc(COc2cccc3cnccc23)on1 (stereo not given)	none | NR2E3 ag confirm inactive | VP16 counter inactive
O=C(Nc1ccccc1C(=O)NC1CCCCC1)c1ccccc1	none
COc1ccc(OCc2cc(C(=O)N3CCCC(CO)C3)no2)c2ccccc12 (stereo not given)	none
S=C(NCC1CCCCC1)OC1CCC12CCC(c1ccccc1)CC2 (stereo not given)	none (no result: PG9 Ab binder, SKN-1 block, MT1-MMP act inh, NR2E3 ag-1, NR2E3 ag-2)
COc1ccc(NC(=O)c2cccc(OC(F)F)c2)cc1Cl	none
COC(CNC(=O)CSCc1nc(-c2ccc(SC)cc2)oc1C)OC	none | NR2E3 ag confirm 78.3 | VP16 counter inactive
Nc1nc2c(ncn2[C@@H]2O[C@H](C(=O)N[C@H](Cc3ccccc3)C(=O)O)[C@@H](O)[C@H]2O)c(=O)[nH]1	none (no result: SKN-1 block, MT1-MMP act inh, NR2E3 ag-1, NR2E3 ag-2)
O=S(=O)(c1ccc2c(c1)OCCO2)N1CCC(n2nnc3cc(C(F)(F)F)ccc32)CC1	none | NR2E3 ag confirm inactive | VP16 counter inactive
CCCOc1ccc(F)cc1-c1cc(C(=O)NCc2cccc(C(F)(F)F)c2)[nH]n1	none (no result: NR2E3 ag-2)
C=C1CC[C@H](O)C/C1=C/C=C1\CCCC2(C)C1CCC2C(C)CCCC(C)C (stereo not given in full)	none (no result: PG9 Ab binder, SKN-1 block, MT1-MMP act inh, NR2E3 ag-1, NR2E3 ag-2)
Cc1ccc(S(=O)(=O)N2CCCC(C(=O)NCc3ccco3)C2)cc1 (stereo not given)	none (no result: PG9 Ab binder, SKN-1 block, MT1-MMP act inh, NR2E3 ag-1, NR2E3 ag-2)
Cc1occc1C(=O)N1CCN(c2ccc(Cl)c(Cl)c2)CC1	none | NR2E3 ag confirm 81 | VP16 counter inactive
COc1ccc(Cl)cc1Cn1c(C)c(C(=O)NCc2cccc(Cl)c2)sc1=O	NR2E3 ag-1 76 (no result: NR2E3 ag-2) | NR2E3 ag confirm 75 | VP16 counter inactive
CCCNC(=O)CSCc1nc(-c2ccc(SC)cc2)oc1C	NR2E3 ag-1 82.2 | NR2E3 ag confirm 77.9 | VP16 counter 78.8
CC1CCN(S(=O)(=O)c2ccc(C(=O)Nc3ccccc3-c3nc4ccccc4[nH]3)cc2)CC1	none
